Assay results as given in publication PMC5741288 (Pain Reports, 2016).

Assays:
[1] = system: complete Freund's adjuvant–evoked thermal hyperalgesia; conditions: rat; cited from earlier work
[2] = system: carrageenan-evoked thermal hyperalgesia; conditions: cited from earlier work
heat-evoked pain = format: in vivo, healthy men
Procedure, shortened: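 In part 1 (single oral tablets, 1–225 mg, or placebo), heat pain detection and tolerance were measured with a 9 × 9 mm Peltier thermode on the volar forearm, to a 52 °C cutoff. Cold and von Frey mechanical pain thresholds were added in part 1b, with ratings on a 0–11 scale. Testing ran predose, 4 and 8 h, days 2, 4 and 6, and follow-up.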

capsaicin-induced flare = test: Block of topical capsaicin-induced flare in rats; format: in vivo, Sprague Dawley rats
QTcF interval = format: in vivo, healthy men

SMILES: CC(C)(O)c1ccccc1-c1ccc2[nH]c(/C=C/c3ccc(C(F)(F)F)cc3)nc2c1 [JNJ-39439335, trans-2-(2-{2-[2-(4-Trifluoromethyl-phenyl)-vinyl]-1H-benzimidazol-5-yl}-phenyl)-propan-2-ol]
- Complete Freund's adjuvant–evoked thermal hyperalgesia [1]: significantly attenuated
- Near maximally effective plasma concentration at the ED80 ([2]; rat carrageenan model of inflammatory pain): 0.009 µg/mL
- Carrageenan-evoked thermal hyperalgesia ([2]; rat): significantly attenuated
- Heat pain detection threshold, heat pain tolerance, and heat pain latency (heat-evoked pain; effect of treatment): clear, consistent dose-related increases
- Mechanical pain detection threshold (heat-evoked pain; healthy human participants (discussion)): no effect
- Dose levels at which mean HPT increased from predose to postdose (heat-evoked pain; part 1): ≥ 2 mg
- Doses at which most participants reached the HPD cutoff temperature (52°C) (heat-evoked pain; part 1): ≥ 30 mg
- Cold pain detection threshold (heat-evoked pain; part 1b, 15- to 225-mg dose range): No clear separation from placebo and no clear dose-related effect
- Mean heat pain latency (heat-evoked pain; part 1b, all dose levels tested (15 to 225 mg), predose to postdose): Increases in mean heat pain latency values
- Capsaicin-induced flare (capsaicin-induced flare; pretreatment 0.3–30 mg/kg, p.o.): blocked the capsaicin-induced flare in a dose-dependent fashion
- Estimated plasma exposure associated with ED50 (capsaicin-induced flare; rat, data not shown): 0.0676 ± 0.0449 µg/mL
- Flare response induced by 1000 μg topical capsaicin (capsaicin-induced flare; rat, single oral dose of 10 mg/kg): completely blocked
- Participants with increase in QTcF of >30 milliseconds or QTcF >450 milliseconds (QTcF interval; either part of the study): No participant
- Participants with QTcF interval shortening of >30 milliseconds vs baseline (QTcF interval; part 1, 10 mg dose group): 2 n
- Participants with QTcF interval shortening of >30 milliseconds vs baseline (QTcF interval; part 1, 15 mg dose group): 3 n
- Participants with QTcF interval shortening of >30 milliseconds vs baseline (QTcF interval; part 1, 120 mg dose group): 2 n
- Participants with QTcF interval shortening of >30 milliseconds vs baseline (QTcF interval; part 1, 225 mg dose group): 2 n
- Participants with QTcF interval shortening of >30 milliseconds vs baseline (QTcF interval; part 1, all JNJ-39439335 doses): 9 participants
- Participants with QTcF interval shortening of >30 milliseconds vs baseline (QTcF interval; part 2, 50 mg): 4 participants
